Source: article PMC4317336 (Journal of controlled release : official journal of the …, 2013)

Test system: tumor biopsies from stage IV NB patients
Experiment: phage overlay binding assay on tumor biopsies from NB patients
Conditions: human NB sections, compared with Mallory Trichrome histology
Procedure, shortened: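 Frozen sections (5 μm) from stage IV NB patient tumors in OCT, fixed 10 min at room temperature in 4% paraformaldehyde/PBS, washed twice in PBS, and blocked with serum-free protein block. Sections overlaid 1 h at 4°C with 10⁸ T.U./μl of each phage clone; insertless Fd-Tet phage as negative control. Bound phage detected with anti-bacteriophage antibody plus HRP polymer, then hematoxylin counterstain.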

Row | Substance | tumor component preferentially bound
1 | KSFFLSH [Phage #14] | widely recognizes the whole NB masses
2 | WSWPREL [Phage #8] | preferentially bind to non-epithelial tumor components
3 | HSYWLSR [Phage #5] | preferentially bind to non-epithelial tumor components
4 | YEGLISR [Phage #1] | preferentially bind to non-epithelial tumor components
5 | ALAAHKL [Phage #10] | preferentially bind to non-epithelial tumor components
